# Source: PubChem
# Hits are enriched below; roughly 0.99% of the tested compounds scored in any of these assays.
# GRK2 aptamer HTS – inhibitors of human GRK2 displacing RNA aptamer. P25098. AID 488847. inhibition of aptamer binding, % at 10 µM. 0.59% of 330,000 active. bead flow cytometry, FAM-aptamer displacement from GRK2;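 active = inhibition of aptamer binding above 40%, roughly 3 SD of noise, on plates passing a quality check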;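 also: median bead fluorescence of bound FAM aptamer so fluorescent compounds give negative values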
# Target sequence (P25098 whole entry, looked up): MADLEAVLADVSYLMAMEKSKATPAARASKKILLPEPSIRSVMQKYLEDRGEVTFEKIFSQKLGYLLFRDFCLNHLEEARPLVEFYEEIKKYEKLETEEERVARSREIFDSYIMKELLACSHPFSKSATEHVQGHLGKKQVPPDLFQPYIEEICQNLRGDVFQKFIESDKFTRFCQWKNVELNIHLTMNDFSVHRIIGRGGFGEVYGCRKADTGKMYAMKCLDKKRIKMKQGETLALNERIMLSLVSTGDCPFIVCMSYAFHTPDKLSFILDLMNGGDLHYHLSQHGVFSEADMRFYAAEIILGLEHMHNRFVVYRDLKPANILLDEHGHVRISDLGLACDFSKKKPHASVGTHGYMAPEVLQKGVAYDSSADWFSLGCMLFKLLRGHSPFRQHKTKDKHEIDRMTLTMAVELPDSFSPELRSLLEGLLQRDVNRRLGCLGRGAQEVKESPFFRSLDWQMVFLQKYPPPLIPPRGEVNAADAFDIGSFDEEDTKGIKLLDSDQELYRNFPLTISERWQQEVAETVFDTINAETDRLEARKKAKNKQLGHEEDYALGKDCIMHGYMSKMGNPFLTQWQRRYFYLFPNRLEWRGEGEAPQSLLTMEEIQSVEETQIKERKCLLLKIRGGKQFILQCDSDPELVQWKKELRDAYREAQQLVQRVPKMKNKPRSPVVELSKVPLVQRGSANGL
# Tn7 DDE FP – inhibitors of Tn7 peptide binding to human fibrin DD(E); inhibition, % at 8.3 µM; FP displacement of FITC-Tn7 peptide from fibrin DD(E); 0% = median of compound wells per plate; 0.13% of 370,000 active; P02675;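 active = inhibition above the mean of compounds falling within the control limits plus 3 SD of them, cut at about 14% in these data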;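 also: 0% = plate median of compound wells and 100% = 10 µM Aha-Tn7 peptide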
#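 Assay system: Human fibrin DD(E) protein | Medium: Tris buffer with calcium and detergent, pH 7.8 | Reagent: 0.1 µM fluorescent Tn7 | Compound dosing: Single point at 8.3 µM | Times: 10 min preincubation, 3 h with tracer, room temperature | Detection: Fluorescence polarization of the labelled Tn7 tracer | Controls: Aha-Tn7 high control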
# ABCG2 inh – blocks JC-1 efflux by human ABCG2 transporter; Q9UNQ0; IgMXP3 cells, flow cytometry; inhibition, % at 6.6 µM; 0.1% of 190,000 active; AID 1325;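 active = inhibition above 80%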;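 also: 0% = DMSO and 100% = nicardipine control wells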
#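 System: two drug-resistant human cell lines, ABCG2 and ABCB1; controls: nicardipine high and DMSO low controls; times: 10 min exposure at 25 °C with rotation, no wash; detection: flow cytometry of retained JC-1 fluorescence; read-out basis: percent efflux inhibition, scaled nicardipine 100% to DMSO 0%; doses: one concentration, 6.6 µM final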
# Tn6 DDE FP – DD(E)-Tn6 binding inhibition, primary FP screen. P02675. Fibrin DD(E) TRITC-Tn6 fluorescence polarization displacement. inhibition, % at 8.3 µM. 0.21% of 370,000 active. AID 720509;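 active = inhibition above a per-campaign cutoff: mean of compounds within control limits plus 3 SD, cut at about 15% in these data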;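 also: 0% = median of all compound wells on the plate and 100% = blocking peptide control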
# Insulin prom up – MIN6 insulin promoter up-regulation. MIN6 insulin promoter-GFP reporter, high-content imaging; active compounds read high. z-score at 5 µM. 0.3% of 190,000 active;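 active = z-score above 3 at 5 µM with at least 500 cells counted in the well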
# ABCB1 block – blocks JC-1 efflux by human ABCB1 transporter | inhibition, % at 6.6 µM | AID 1326 | CCRF-Adr cells, flow cytometry | P08183 | 0.067% of 190,000 active; in the data active = inhibition above about 40%;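 also: 0% = vehicle and 100% = reference inhibitor; higher value means more JC-1 retained so stronger ABCB1 efflux block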
# GRK2 inh confirm – confirmation of human GRK2 inhibitors displacing RNA aptamer; shares compounds with GRK2 aptamer HTS; bead-bound GRK2, FAM-aptamer displacement, flow cytometry; AID 504451; 4% of 2,000 active; aptamer displacement, % at 10 µM;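 active = aptamer displacement above 40%, near three times the noise of non-fluorescent compounds, on plates passing quality checks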;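 also: negative values mostly reflect intrinsic compound fluorescence rather than true enhancement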
# FAM quench CP1 – counter-screen for GRK2 aptamer inhibitors: fluorescent aptamer quenchers; 2,000 tested, under 10 active; fluorescence response (% of DMSO), % at 10 µM; shares compounds with GRK2 aptamer HTS; Carboxyfluorescein RNA aptamer on beads, flow cytometry quenching; active compounds read low;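 active = compounds that quench the bead-bound fluorescent RNA probe, cutting fluorescence to under half of the solvent control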;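 also: counterscreen run without GRK2 so only probe quenching by compound is measured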
# GRK2 CP2 – human GRK2 inhibition confirmation, cherry pick 2; bead-bound GRK2, FAM-aptamer displacement, flow cytometry; AID 504782; inhibition of aptamer binding, % at 10 µM; shares compounds with GRK2 aptamer HTS; 360 tested, under 10 active;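 active = inhibition of aptamer binding above 40%, about triple the noise seen with nonglowing compounds, on plates passing quality control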;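 also: negative values mostly come from compounds that fluoresce themselves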
# FAM quench SP – quenches fluorescent RNA aptamer, GRK2 hit artifact. shares compounds with GRK2 aptamer HTS. carboxyfluorescein RNA aptamer beads, flow cytometry quenching; active compounds read low. fluorescence response vs DMSO, % at 10 µM. 360 tested, under 10 active;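 active = response vs DMSO under 50%, meaning signal dropped by over half, treated as fluorescence quencher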;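 also: labelled aptamer on streptavidin beads without GRK2 as a quench counter-screen; 100% = bead fluorescence of DMSO wells and lower means quenching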
# * hit, by the source's call; x = no result given.
SMILES,GRK2 aptamer HTS,Tn7 DDE FP,ABCG2 inh,Tn6 DDE FP,Insulin prom up,ABCB1 block,GRK2 inh confirm,FAM quench CP1,others
Cc1ccc2oc(=O)c3cnn(CC(=O)NCCc4ccsc4)c3c2c1,61.0*,-7.1,2.4,3.4,-0.35,0.6,4.9,102.5,
CN(C)C(CNC(=O)C1CCCN(C(=O)c2ccc(Cl)cc2)C1)c1ccco1 (centres undefined),68.0*,4.3,-2.1,-0.3,1.04,-0.3,-5.4,95.1,
CCc1ccc(NC(=O)COC(=O)/C=C/c2ccco2)cc1,70.0*,-8.3,x,-0.4,x,x,19.2,96.9,
COC(=O)C1CN(Cc2cn(Cc3ccc(F)cc3)nn2)CCS(=O)(=O)N1Cc1ccc(C)cc1 (centres undefined),x,-2.4,x,3.9,x,x,x,x,
O=c1c2c([N+](=O)[O-])cc([N+](=O)[O-])cc2sn1Cc1ccccc1,4.0,-3.4,x,-3.2,x,x,x,x,
CC(=O)N1CCc2c(sc(NC(=O)Cc3ccc(C)cc3C)c2C#N)C1,3.0,7.4,x,-4.2,x,x,x,x,
CCCn1c(=O)c2c(nc3n2CC(C)CN3Cc2ccccc2)n(C)c1=O (centres undefined),0.0,3.9,x,-5.1,x,x,x,x,
COCCn1c(SCc2cccc([N+](=O)[O-])c2)nc2ccccc2c1=O,0.0,-1.6,x,-7.2,x,x,x,x,
CN(C)S(=O)(=O)n1cnc(C(CCO)c2ncn(S(=O)(=O)N(C)C)c2CCCO)c1 (centres undefined),40.0,2.0,x,6.0,x,x,3.2,21.6*,
FC(F)(F)c1cccc(NC(=S)NNC(=S)Nc2cccc(C(F)(F)F)c2)c1,0.0,x,x,x,-0.76,x,x,x,
O=C(c1ccc(=O)[nH]c1)N1CCN(S(=O)(=O)c2ccccc2)CC1,3.0,5.0,x,4.3,x,x,x,x,
O=C1C=C(N2CCOCC2)c2ccccc2C1=O,6.0,5.2,x,5.2,x,x,x,x,
COc1ccc(CN2C[C@]3(C=C(C)Cn4c(=O)n(-c5ccccc5)c(=O)n43)N(C(=O)OCc3ccccc3)C2=NC(=O)c2ccccc2)c(OC)c1,x,2.0,x,-1.8,x,x,x,x,
Brc1ccc(CSc2nnc(SCc3ccccc3)s2)cc1,x,-1.4,x,1.4,x,x,x,x,
COC(=O)C1CN(Cc2ccccc2)CCS(=O)(=O)N1Cc1ccc(C)cc1 (centres undefined),x,0.7,x,7.0,x,x,x,x,
O=C(N/N=C/c1ccc(Cl)cc1)c1ccc2c(c1)OCO2,59.0*,1.9,x,-2.0,x,x,-8.8,120.1,
CN(C)c1ccc(/C=C2/NC(=O)NC2=O)cc1,0.0,-11.4,7.5,-2.3,0.17,0.3,x,x,
COc1ccc(-c2cc3cc4c(cc3cn2)OCO4)cc1,41.0*,6.1,x,1.9,x,x,x,x,GRK2 CP2=9.8;FAM quench SP=112.0
COc1ccc(/C=C/C(=O)N2CCN(c3ccccn3)CC2)cc1OC,53.0*,1.0,x,2.9,x,x,-0.4,100.2,
COC(=O)[C@]12C[C@H](CC(=O)NCc3cccc4ccccc34)C(=O)N(Cc3ccco3)C1=C[C@H](C1CCCC1)O[C@@H]2C,x,9.0,x,-3.7,x,x,x,x,
Cc1ccc(S(=O)(=O)N2CCCC(C(=O)N3CCN(c4ccccc4)CC3)C2)cc1 (centres undefined),0.0,-3.1,x,-6.5,x,x,x,x,
Cc1ccc(-c2ccccc2)n1-c1ccc(C(=O)O)cc1,51.0*,2.6,4.3,5.1,0.12,1.1,-3.4,96.1,GRK2 CP2=-6.9;FAM quench SP=103.0
O=C1/C(=C/C=C/c2ccco2)SC(=S)N1NS(=O)(=O)c1ccccc1,95.0*,2.8,x,-2.3,x,x,8.9,95.6,
Cn1nc(C(F)(F)F)c(C(=O)Nc2ccc(F)cc2F)c1Cl,47.0*,3.2,6.0,5.2,-0.24,0.5,-1.1,97.9,
